Test results from ChEMBL document CHEMBL1131235, “(R)-(+)-2-[[[3-(Morpholinomethyl)-2H-chromen-8-yl]oxy]methyl] morpholine methanesulfonate: a new selective rat 5-hydroxytryptamine1B receptor antagonist” (J Med Chem, 1998).

How the values were obtained:
[1] = target: 5-hydroxytryptamine receptor 1B (Rattus norvegicus, UniProt P28564); test: Binding affinity against 5-hydroxytryptamine 1B receptor in membranes of Rat cerebral cortex; assay type: tissue-based
How it was run: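 Rat cerebral cortical membranes labelled with [125I]iodocyanopindolol in the presence of 60 μM isoproterenol to block β-adrenoceptor binding. Nonspecific binding was defined with 10 μM 5-HT.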

[2] = system: Rattus norvegicus; test: Effect on the wet dog shake response(WDS) in rats after 8 determinations at a dose of 1 mg/kg, sc pretreated with saline; conditions: route subcutaneous
[3] = system: Rattus norvegicus; test: Effect on the wet dog shake response(WDS) in rats after 8 determinations at a dose of 1 mg/kg, sc pretreated with 200 mg/kg ip of pCPA.

5-hydroxytryptamine receptor 1B, sequence (P28564 whole entry): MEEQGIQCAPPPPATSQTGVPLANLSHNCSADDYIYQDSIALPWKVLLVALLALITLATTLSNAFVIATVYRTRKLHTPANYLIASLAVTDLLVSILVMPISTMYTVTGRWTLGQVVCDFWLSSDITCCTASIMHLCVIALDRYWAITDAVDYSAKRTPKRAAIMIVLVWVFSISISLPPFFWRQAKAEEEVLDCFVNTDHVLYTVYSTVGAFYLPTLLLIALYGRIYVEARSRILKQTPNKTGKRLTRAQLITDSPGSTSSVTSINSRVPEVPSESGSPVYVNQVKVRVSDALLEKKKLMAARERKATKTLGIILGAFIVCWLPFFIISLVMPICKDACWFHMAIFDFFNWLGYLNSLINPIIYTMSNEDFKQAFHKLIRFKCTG

| Structure (SMILES) | Ki [1] | No. of WDS/60 min [2] | No. of WDS/60 min [3] |
| --- | --- | --- | --- |
| N#CC1=Cc2cccc(OCC3CCCNC3)c2OC1 (racemic) | 1400 nM |  |  |
| C1=C(CN2CCOCC2)COc2c1cccc2OCC1CNCCO1 (racemic) | 60 nM |  |  |
| O=C(C1=Cc2cccc(OCC3CNCCO3)c2OC1)N1CCOCC1 (stereo not drawn) | 240 nM |  |  |
| CN1CCOC(COc2cccc3c2OCC(C#N)=C3)C1 (racemic) | 3600 nM |  |  |
| c1ccc2nc(N3CCNCC3)ccc2c1 [QUIPAZINE] |  | 36 | 30 |
| N#CC1=Cc2cccc(OCC3CNCCO3)c2CC1 (racemic) | 445 nM |  |  |
| N#CC1=Cc2cccc(OCC3CNCCO3)c2OC1 (racemic) | 250 nM |  |  |
